{
  "source": "ChEMBL document CHEMBL4425094",
  "about": "“Novel Benzo[a]quinolizidine Analogs Induce Cancer Cell Death through Paraptosis and Apoptosis” (J Med Chem, 2016)",
  "key": {"[1]": {"tested_on": "PC-3", "test": "Induction of cell cycle arrest in human PC3 cells assessed as accumulation in G0/G1 phase at 1 uM after 24 hrs by […]propidium iodide based flow cytometric analysis (reference value: 43.5 to 62.5 %)", "format": "functional"}, "[2]": {"tested_on": "PC-3", "test": "Induction of cell cycle arrest in human PC3 cells assessed as accumulation in S phase at 0.5 uM after 24 hrs by […]propidium iodide based flow cytometric analysis (reference value: 21 to 31.6 %)", "format": "functional"}, "[3]": {"tested_on": "PC-3", "test": "Induction of cell cycle arrest in human PC3 cells assessed as accumulation in G2 phase at 2 uM after 24 hrs by […]propidium iodide based flow cytometric analysis (reference value: 16.3 to 25 %)", "format": "functional"}, "[4]": {"tested_on": "PC-3", "test": "Induction of apoptosis in human PC3 cells assessed as viable cells at 1 uM after 24 hrs by Annexin V-FITC/propidium iodide based flow cytometric analysis (reference value: 95.4 %)", "format": "functional", "settings": "PC-3, 24 h, read-out: Activity", "method_in_brief": "(§1)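 PC3 cells exposed to 0.5, 1 or 2 μM for 24 h, then stained with Annexin V-FITC and PI and analyzed by FACSCalibur flow cytometry. Populations assigned as necrotic (Annexin V−/PI+), late apoptotic (double positive), normal (Annexin V−/PI−) and early apoptotic (Annexin V+/PI−). DMSO vehicle control.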"}, "[5]": {"tested_on": "PC-3", "test": "Induction of apoptosis in human PC3 cells assessed as necrotic cells at 2 uM after 24 hrs by Annexin V-FITC/propidium iodide based flow cytometric analysis (reference value: 1.1 %)", "format": "functional", "method_in_brief": "as §1"}, "[6]": {"biological_target": "T1, Eukaryotic translation initiation factor 2-alpha kinase 3 (Homo sapiens) (UniProt Q9NZJ5)", "T1 sequence (whole entry)": "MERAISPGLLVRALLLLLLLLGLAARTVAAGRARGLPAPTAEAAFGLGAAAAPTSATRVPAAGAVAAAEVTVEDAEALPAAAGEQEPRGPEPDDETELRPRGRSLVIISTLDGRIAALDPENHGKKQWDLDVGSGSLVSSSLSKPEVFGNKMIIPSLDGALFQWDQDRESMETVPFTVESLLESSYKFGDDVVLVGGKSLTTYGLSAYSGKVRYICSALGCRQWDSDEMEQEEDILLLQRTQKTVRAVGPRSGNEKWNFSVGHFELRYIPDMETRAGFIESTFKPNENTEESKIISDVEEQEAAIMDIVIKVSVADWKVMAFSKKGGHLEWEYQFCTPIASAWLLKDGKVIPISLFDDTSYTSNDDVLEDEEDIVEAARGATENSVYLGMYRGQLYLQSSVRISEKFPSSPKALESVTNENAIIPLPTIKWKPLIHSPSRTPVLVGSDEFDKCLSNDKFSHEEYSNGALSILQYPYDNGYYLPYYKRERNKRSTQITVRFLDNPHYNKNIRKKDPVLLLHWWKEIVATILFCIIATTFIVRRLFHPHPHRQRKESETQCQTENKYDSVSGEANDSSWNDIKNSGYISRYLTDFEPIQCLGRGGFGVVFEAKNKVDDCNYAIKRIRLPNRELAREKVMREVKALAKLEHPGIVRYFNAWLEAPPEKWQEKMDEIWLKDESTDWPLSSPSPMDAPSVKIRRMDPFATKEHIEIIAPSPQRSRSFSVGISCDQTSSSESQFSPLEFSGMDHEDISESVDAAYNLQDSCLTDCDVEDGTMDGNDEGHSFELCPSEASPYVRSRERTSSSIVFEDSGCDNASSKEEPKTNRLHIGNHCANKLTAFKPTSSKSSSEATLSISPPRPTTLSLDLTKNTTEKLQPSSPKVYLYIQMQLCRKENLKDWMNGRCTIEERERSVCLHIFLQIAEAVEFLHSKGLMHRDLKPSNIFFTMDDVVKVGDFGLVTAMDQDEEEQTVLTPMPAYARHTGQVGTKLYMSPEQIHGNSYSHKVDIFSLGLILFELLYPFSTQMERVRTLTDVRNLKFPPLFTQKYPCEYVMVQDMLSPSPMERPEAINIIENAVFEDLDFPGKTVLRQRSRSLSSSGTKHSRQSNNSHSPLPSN", "test": "Activation of PERK phosphorylation in human PC3 cells assessed as eIF2alpha phosphorylation after 24 hrs by Western blot analysis", "format": "cell-based", "method_in_brief": "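PC3 cells in RPMI 1640 with 10% FBS, treated with compound for timed intervals. DMSO vehicle control. Lysis in RIPA buffer, 40 μg protein per lane on SDS-PAGE, transfer to nitrocellulose. Primary antibodies overnight at 4 °C, HRP-secondary 45 min, ECL detection. GAPDH or β-actin used as loading control.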"}, "[7]": {"tested_on": "PC-3", "test": "Induction of morphological changes in human PC3 cells incubated for 22 hrs after ER stress inhibitor 4-PBA exposure for 2 hrs by phase-contrast microscopic analysis", "format": "functional, cell-based", "method_in_brief": "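PC3 cells pretreated 2 h with 100 μM 4-PBA (ER stress inhibitor), then exposed to agent for a further 22 h. Morphology by phase-contrast microscopy; viability by MTT in parallel.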"}, "[8]": {"tested_on": "PC-3", "test": "Cytotoxicity against human PC3 cells assessed as reduction in cell viability at 1 uM after 24 hrs in presence of […] inhibitor E-64d by MTT assay", "format": "functional, cell-based", "method_in_brief": "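PC3 cells pretreated with autophagy inhibitor 3-MA or E64d, then given 1 μM compound for 24 h. Viability measured by MTT (4 h, 570 nm). Morphology checked by phase-contrast microscopy.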"}, "[9]": {"tested_on": "PC-3M", "test": "Antitumor activity against human PC3M-lluc-C6 cells xenografted in athymic Balb/c mouse assessed as decrease in tumor burden by measuring photon intensity at 15 mg/kg, ip measured on day 18 by bioluminescence method (reference value: 2.332 x 10^10 photons/s/cm2)", "format": "functional"}, "[10]": {"tested_on": "PC-3", "test": "Induction of apoptosis in human PC3 cells after 24 hrs by Annexin V-FITC/propidium iodide based flow cytometric analysis", "format": "functional, cell-based", "method_in_brief": "as §1"}, "[11]": {"tested_on": "PC-3", "test": "Growth inhibition of human PC3 cells at IC30 in presence of bortezomib by MTT assay", "format": "functional, cell-based", "method_in_brief": "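PC3 cells incubated with increasing concentrations of compound combined with a second agent (bortezomib or partner compound). Viability determined, combination index calculated: CI < 1 synergism, = 1 additive, > 1 antagonism.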"}, "[12]": {"tested_on": "PC-3M", "test": "Induction of immature autophagy i in human PC3M-lluc-C6 cells xenografted in athymic Balb/c mouse assessed as increase in p62 protein levels at 15 mg/kg, ip administered every 2 days for 18 days by Western blot and immunohistochemical staining method", "format": "functional, organism-based", "method_in_brief": "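Male athymic BALB/c-nu mice (6 weeks) carried subcutaneous right-flank PC3M-luc-C6 xenografts (5 × 10^6 cells). At ~0.1 cm3 they were grouped (n = 5) and given 15 mg/kg i.p. suspension every 2 days; placebo and docetaxel 15 mg/kg were controls. Tumors were analyzed by Western blot and by immunohistochemistry (anti-LC3 1:800, anti-p62 1:500, overnight 4 °C, HRP/DAB, hematoxylin counterstain).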"}, "[13]": {"tested_on": "PC-3M", "test": "Induction of ER stress i in human PC3M-lluc-C6 cells xenografted in athymic Balb/c mouse assessed as increase in GRP78 protein levels at 15 mg/kg, ip administered every 2 days for 18 days by Western blot and immunohistochemical staining method", "format": "functional, organism-based", "method_in_brief": "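Tumor tissue from PC3M-luc-C6 xenografts in BALB/c-nu mice dosed 15 mg/kg i.p. every 2 days. GRP78 measured by Western blot and by immunohistochemistry (anti-GRP78 1:500 overnight at 4 °C, HRP/DAB, hematoxylin counterstain).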"}},
  "note": "The source made the active and inactive calls. The rule behind the calls is not given here.",
  "data": [
    {"smiles": "Cc1cc(C)cc(COc2cc3c(cc2OCc2cc(C)cc(C)c2)[C@@H]2C[C@H](O)C[C@@H](C)N2CC3)c1", "note": "(racemic)", "values": [
      {"measurement": "Activity", "setting": "[1]", "result": "65.1 - 78%"},
      {"measurement": "Activity", "setting": "[2]", "result": "16.1 - 21.3%"},
      {"measurement": "Activity", "setting": "[3]", "result": "10.8 - 12.3%"},
      {"measurement": "viability at 1 µM", "setting": "[4]", "result": 90, "unit": "%"},
      {"measurement": "Activity", "setting": "[5]", "result": 3.1, "unit": "%"},
      {"measurement": "Activity", "setting": "[6]", "result": "Active"},
      {"measurement": "Activity", "setting": "[7]", "result": "inactive"},
      {"measurement": "Activity", "setting": "[8]", "result": "inactive"},
      {"measurement": "Activity", "setting": "[9]", "result": 1.766, "unit": "×10⁹ /s/cm2"},
      {"measurement": "Activity", "setting": "[10]", "result": "Dose-dependent effect"},
      {"measurement": "growth inhibition (GI)", "setting": "[11]", "result": "Active"},
      {"measurement": "Activity", "setting": "[12]", "result": "Active"},
      {"measurement": "Activity", "setting": "[13]", "result": "Active"}
    ]}
  ]
}
